The source made the active and inactive calls. The rule behind the calls is not given here.
Experiments:
[1] = biological target: Calcium/calmodulin-dependent protein kinase type II subunit alpha (Homo sapiens) (UniProt Q9UQM7); experiment: Inhibition of full length recombinant human His-tagged CAMK2A expressed in baculovirus expression system at 1 uM by lantha screen kinase binding assay relative to control
[2] = biological target: Tyrosine-protein kinase ABL1 (Homo sapiens) (UniProt P00519); experiment: Inhibition of recombinant human His-tagged ABL1 expressed in baculovirus expression system at 1 uM by lantha screen kinase binding assay relative to control
Sequence of Tyrosine-protein kinase ABL1 (Homo sapiens) (P00519 whole entry): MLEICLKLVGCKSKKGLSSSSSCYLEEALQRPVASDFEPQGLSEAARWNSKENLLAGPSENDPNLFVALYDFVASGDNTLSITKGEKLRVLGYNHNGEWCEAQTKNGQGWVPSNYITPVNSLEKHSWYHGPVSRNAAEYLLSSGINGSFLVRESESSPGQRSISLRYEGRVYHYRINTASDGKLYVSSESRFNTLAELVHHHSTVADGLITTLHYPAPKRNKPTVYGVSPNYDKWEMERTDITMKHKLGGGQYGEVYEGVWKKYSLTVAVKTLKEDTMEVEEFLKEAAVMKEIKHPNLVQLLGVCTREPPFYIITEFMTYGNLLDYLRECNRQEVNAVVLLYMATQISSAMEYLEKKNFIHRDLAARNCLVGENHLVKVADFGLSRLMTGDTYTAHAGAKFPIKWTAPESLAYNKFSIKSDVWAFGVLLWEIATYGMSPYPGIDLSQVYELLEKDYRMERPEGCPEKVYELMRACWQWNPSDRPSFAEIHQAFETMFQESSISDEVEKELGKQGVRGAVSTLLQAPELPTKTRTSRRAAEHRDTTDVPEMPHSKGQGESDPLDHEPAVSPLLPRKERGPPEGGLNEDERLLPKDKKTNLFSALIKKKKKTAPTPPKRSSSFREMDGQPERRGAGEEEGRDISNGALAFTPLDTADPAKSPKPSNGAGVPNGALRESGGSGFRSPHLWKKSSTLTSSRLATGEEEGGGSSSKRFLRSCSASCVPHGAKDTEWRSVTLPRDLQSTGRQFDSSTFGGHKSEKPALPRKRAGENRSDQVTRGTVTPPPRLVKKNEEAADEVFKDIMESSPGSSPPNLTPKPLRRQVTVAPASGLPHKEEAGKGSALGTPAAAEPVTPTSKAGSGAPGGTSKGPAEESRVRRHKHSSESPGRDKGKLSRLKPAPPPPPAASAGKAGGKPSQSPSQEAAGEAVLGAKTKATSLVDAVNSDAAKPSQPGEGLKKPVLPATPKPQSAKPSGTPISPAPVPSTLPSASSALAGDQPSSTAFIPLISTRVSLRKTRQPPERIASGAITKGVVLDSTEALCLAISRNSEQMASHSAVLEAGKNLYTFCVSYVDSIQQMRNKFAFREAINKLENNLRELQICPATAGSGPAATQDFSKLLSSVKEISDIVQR
Outline: (§1)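 Binding-displacement format: the compound competes with an Alexa Fluor-conjugated tracer for binding to the kinase ATP site, rather than a peptide phosphorylation read-out.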

[3] = biological target: Serine/threonine-protein kinase pim-2 (Homo sapiens) (UniProt Q9P1W9); experiment: Inhibition of full length recombinant human GST-tagged PIM2 expressed in baculovirus expression system at 1 uM by lantha screen kinase binding assay relative to control
Sequence of Serine/threonine-protein kinase pim-2 (Homo sapiens) (Q9P1W9 whole entry, looked up, canonical isoform): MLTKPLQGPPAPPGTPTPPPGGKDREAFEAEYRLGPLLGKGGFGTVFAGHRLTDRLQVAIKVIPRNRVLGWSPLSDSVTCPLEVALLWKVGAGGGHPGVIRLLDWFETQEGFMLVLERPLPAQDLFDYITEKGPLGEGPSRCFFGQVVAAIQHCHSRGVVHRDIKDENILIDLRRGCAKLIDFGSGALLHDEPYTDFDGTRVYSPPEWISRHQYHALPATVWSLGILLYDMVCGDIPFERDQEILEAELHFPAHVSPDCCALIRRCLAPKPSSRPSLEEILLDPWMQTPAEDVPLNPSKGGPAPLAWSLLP

[4] = biological target: Casein kinase I isoform gamma-3 (Homo sapiens) (UniProt Q9Y6M4); experiment: Inhibition of full length recombinant human GST-tagged CSNK1G3 expressed in baculovirus expression system at 1 uM by lantha screen kinase binding assay relative to control
[5] = biological target: MAP kinase-interacting serine/threonine-protein kinase 2 (Homo sapiens) (UniProt Q9HBH9); experiment: Inhibition of full length recombinant human N-terminal GST-tagged MKNK2 expressed in insect cells at 1 uM by lantha screen kinase binding assay relative to control; outline: as §1
[6] = biological target: cAMP-dependent protein kinase catalytic subunit alpha (Homo sapiens) (UniProt P17612); experiment: Inhibition of recombinant human His-tagged PRKACA expressed in Escherichia coli at 1 uM by lantha screen kinase binding assay relative to control; outline: as §1
[7] = biological target: Casein kinase I isoform epsilon (Homo sapiens) (UniProt P49674); experiment: Inhibition of full length recombinant human His-tagged CSNK1E expressed in baculovirus expression system at 1 uM by lantha screen kinase binding assay relative to control
[8] = biological target: T1, Cyclin-dependent kinase 5/CDK5 activator 1 (Homo sapiens) (UniProt Q00535+Q15078); experiment: Inhibition of full length recombinant human GST-tagged, His-tagged CDK5/p25 expressed in baculovirus expression system at 1 uM by lantha screen kinase binding assay
T1 sequence (Q00535 whole entry): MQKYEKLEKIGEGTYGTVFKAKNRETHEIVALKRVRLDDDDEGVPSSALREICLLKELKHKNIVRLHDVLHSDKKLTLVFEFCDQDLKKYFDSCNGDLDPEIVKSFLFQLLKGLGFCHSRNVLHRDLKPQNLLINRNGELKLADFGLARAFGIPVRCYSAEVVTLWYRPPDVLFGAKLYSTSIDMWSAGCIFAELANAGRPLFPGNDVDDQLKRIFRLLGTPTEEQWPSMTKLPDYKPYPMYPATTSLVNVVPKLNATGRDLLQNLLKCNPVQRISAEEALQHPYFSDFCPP
T1 sequence (Q15078 99-307 partner limits assumed): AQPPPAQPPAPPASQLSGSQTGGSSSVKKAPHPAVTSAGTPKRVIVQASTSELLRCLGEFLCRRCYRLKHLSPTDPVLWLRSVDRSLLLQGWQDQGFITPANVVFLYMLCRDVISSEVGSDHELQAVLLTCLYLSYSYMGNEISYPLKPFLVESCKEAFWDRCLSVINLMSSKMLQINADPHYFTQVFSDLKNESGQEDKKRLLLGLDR

[9] = biological target: Dual specificity protein kinase CLK2 (Homo sapiens) (UniProt P49760); experiment: Inhibition of recombinant human GST-tagged CLK2 expressed in baculovirus expression system at 1 uM by lantha screen kinase binding assay relative to control; outline: as §1
[10] = biological target: Dual specificity protein kinase CLK3 (Homo sapiens, UniProt P49761); experiment: Inhibition of recombinant human GST-tagged CLK3 expressed in baculovirus expression system by lantha screen kinase binding assay; outline: as §1
[11] = biological target: Myosin light chain kinase, smooth muscle (Homo sapiens) (UniProt Q15746); experiment: Inhibition of recombinant human GST-tagged MYLK expressed in baculovirus expression system at 1 uM by lantha screen kinase binding assay relative to control; outline: as §1
[12] = biological target: Dual specificity tyrosine-phosphorylation-regulated kinase 3 (Homo sapiens) (UniProt O43781); experiment: Inhibition of full length recombinant human GST-tagged DYRK3 expressed in baculovirus expression system at 1 uM by lantha screen kinase binding assay relative to control
[13] = biological target: Mitogen-activated protein kinase 8 (Homo sapiens) (UniProt P45983); experiment: Inhibition of full length recombinant human His-tagged MAPK8 expressed in baculovirus expression system at 1 uM by lantha screen kinase binding assay relative to control; outline: as §1
Sequence of Mitogen-activated protein kinase 8 (Homo sapiens) (P45983 whole entry): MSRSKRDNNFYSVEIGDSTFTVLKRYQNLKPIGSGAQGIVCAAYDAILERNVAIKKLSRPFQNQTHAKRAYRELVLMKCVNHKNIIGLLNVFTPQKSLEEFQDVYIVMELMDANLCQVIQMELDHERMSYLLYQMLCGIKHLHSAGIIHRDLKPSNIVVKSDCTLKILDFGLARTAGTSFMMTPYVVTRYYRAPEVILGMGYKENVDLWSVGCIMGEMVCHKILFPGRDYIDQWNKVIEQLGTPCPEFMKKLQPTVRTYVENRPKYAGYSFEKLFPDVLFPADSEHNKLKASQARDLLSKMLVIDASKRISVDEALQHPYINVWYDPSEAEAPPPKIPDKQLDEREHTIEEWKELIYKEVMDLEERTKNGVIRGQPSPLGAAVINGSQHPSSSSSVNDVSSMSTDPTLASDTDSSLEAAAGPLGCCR

[14] = biological target: Glycogen synthase kinase-3 beta (Homo sapiens) (UniProt P49841); experiment: Inhibition of full length recombinant human His-tagged GSK3beta expressed in baculovirus expression system at 1 uM by lantha screen kinase binding assay relative to control; outline: as §1
[15] = biological target: Homeodomain-interacting protein kinase 1 (Homo sapiens) (UniProt Q86Z02); experiment: Inhibition of recombinant human N-terminal GST-tagged HIPK1 expressed in baculovirus expression system at 1 uM by lantha screen kinase binding assay relative to control; outline: as §1
Sequence of Homeodomain-interacting protein kinase 1 (Homo sapiens) (Q86Z02 whole entry, looked up): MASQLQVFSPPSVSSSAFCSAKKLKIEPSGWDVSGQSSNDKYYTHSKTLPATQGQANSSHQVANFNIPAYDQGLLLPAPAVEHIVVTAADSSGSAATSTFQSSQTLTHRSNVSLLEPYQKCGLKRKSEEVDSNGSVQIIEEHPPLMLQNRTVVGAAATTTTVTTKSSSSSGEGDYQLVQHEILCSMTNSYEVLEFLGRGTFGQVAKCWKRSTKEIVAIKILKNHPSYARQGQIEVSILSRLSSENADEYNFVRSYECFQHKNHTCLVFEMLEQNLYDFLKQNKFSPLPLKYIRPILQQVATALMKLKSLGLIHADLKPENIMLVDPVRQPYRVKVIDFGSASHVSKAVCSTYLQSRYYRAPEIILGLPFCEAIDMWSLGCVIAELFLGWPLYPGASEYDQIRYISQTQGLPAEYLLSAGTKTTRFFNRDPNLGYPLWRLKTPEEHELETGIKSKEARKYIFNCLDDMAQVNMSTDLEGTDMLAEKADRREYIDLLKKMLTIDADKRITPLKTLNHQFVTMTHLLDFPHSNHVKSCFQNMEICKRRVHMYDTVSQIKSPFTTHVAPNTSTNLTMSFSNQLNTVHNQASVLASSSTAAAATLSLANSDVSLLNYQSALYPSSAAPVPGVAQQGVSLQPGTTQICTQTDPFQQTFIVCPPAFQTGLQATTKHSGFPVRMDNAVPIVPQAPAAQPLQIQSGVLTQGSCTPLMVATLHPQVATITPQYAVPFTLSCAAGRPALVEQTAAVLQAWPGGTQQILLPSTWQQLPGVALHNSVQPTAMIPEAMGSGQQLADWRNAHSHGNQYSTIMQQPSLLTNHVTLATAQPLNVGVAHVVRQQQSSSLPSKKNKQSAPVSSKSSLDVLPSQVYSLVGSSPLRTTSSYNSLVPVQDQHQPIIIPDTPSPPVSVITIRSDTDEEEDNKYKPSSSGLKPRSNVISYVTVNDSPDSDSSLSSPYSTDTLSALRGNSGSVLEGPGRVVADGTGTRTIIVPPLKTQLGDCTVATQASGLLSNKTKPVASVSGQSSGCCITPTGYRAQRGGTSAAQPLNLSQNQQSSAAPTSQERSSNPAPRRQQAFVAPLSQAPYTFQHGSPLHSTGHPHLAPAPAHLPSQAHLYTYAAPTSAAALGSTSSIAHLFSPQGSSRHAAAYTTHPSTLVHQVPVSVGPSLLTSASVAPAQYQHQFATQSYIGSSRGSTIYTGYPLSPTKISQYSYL

[16] = biological target: Mitogen-activated protein kinase 14 (Homo sapiens) (UniProt Q16539); experiment: Inhibition of full length recombinant human GST-tagged MAPK14 expressed in Escherichia coli at 1 uM by lantha screen kinase binding assay relative to control
Sequence of Mitogen-activated protein kinase 14 (Homo sapiens) (Q16539 whole entry): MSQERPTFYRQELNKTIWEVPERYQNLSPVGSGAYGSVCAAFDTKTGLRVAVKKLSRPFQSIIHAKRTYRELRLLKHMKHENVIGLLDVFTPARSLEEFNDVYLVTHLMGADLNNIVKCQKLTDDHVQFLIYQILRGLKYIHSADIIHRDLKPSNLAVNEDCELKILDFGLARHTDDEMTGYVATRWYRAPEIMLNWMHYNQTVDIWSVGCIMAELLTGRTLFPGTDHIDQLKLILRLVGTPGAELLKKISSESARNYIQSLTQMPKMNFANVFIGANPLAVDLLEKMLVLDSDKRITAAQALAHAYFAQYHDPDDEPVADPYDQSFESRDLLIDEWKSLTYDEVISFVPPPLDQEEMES

[17] = biological target: Receptor-interacting serine/threonine-protein kinase 2 (Homo sapiens) (UniProt O43353); experiment: Inhibition of recombinant human His-tagged RIPK2 expressed in baculovirus expression system at 1 uM by lantha screen kinase binding assay relative to control; outline: as §1
[18] = biological target: BDNF/NT-3 growth factors receptor (Homo sapiens) (UniProt Q16620); experiment: Inhibition of recombinant human His-tagged NTRK2 expressed in baculovirus expression system at 5 uM by lantha screen kinase binding assay relative to control; outline: as §1
[19] = biological target: Calcium/calmodulin-dependent protein kinase type II subunit alpha (Homo sapiens) (UniProt Q9UQM7); experiment: Inhibition of full length recombinant human His-tagged CAMK2A expressed in baculovirus expression system at 5 uM by lantha screen kinase binding assay relative to control
[20] = biological target: Serine/threonine-protein kinase D2 (Homo sapiens) (UniProt Q9BZL6); experiment: Inhibition of full length recombinant human GST-tagged PRKD2 expressed in baculovirus expression system at 5 uM by lantha screen kinase binding assay relative to control
[21] = biological target: T1, Cyclin-dependent kinase 5/CDK5 activator 1 (Homo sapiens); experiment: Inhibition of full length recombinant human GST-tagged, His-tagged CDK5/p25 expressed in baculovirus expression system at 5 uM by lantha screen kinase binding assay
[22] = biological target: Epidermal growth factor receptor (Homo sapiens, UniProt P00533); experiment: Inhibition of recombinant human GST-tagged EGFR expressed in baculovirus expression system at 5 uM by lantha screen kinase binding assay relative to control; outline: as §1
[23] = biological target: T2, Myosin light chain kinase 2, skeletal/cardiac muscle (Homo sapiens, UniProt Q9H1R3); experiment: Inhibition of full length recombinant human N-terminal GST-tagged MLCK expressed in baculovirus expression system at 5 uM by lantha screen kinase binding assay relative to control; outline: as §1
T2 sequence (Q9H1R3 whole entry): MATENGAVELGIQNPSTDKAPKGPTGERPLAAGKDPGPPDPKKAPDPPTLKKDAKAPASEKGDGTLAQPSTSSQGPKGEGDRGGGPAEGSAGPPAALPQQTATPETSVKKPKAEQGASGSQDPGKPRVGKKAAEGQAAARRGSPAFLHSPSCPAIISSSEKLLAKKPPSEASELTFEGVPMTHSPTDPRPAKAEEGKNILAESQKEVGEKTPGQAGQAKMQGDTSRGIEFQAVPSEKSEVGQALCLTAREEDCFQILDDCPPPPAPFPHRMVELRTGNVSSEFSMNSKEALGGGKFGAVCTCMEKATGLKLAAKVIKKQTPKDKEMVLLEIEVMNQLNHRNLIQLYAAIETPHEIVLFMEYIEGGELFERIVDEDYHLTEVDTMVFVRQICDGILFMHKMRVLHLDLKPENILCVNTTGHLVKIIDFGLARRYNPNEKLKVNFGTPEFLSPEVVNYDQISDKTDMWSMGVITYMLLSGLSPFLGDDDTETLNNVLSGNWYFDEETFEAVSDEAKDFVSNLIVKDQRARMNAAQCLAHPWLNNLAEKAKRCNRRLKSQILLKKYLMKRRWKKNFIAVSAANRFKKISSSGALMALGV

[24] = biological target: Tyrosine-protein kinase ABL1 (Homo sapiens) (UniProt P00519); experiment: Inhibition of recombinant human His-tagged ABL1 expressed in baculovirus expression system at 5 uM by lantha screen kinase binding assay relative to control; outline: as §1
[25] = biological target: Mitogen-activated protein kinase 14 (Homo sapiens) (UniProt Q16539); experiment: Inhibition of full length recombinant human GST-tagged MAPK14 expressed in Escherichia coli at 5 uM by lantha screen kinase binding assay relative to control
[26] = biological target: Homeodomain-interacting protein kinase 1 (Homo sapiens) (UniProt Q86Z02); experiment: Inhibition of recombinant human N-terminal GST-tagged HIPK1 expressed in baculovirus expression system at 5 uM by lantha screen kinase binding assay relative to control; outline: as §1
[27] = biological target: Mitogen-activated protein kinase 8 (Homo sapiens) (UniProt P45983); experiment: Inhibition of full length recombinant human His-tagged MAPK8 expressed in baculovirus expression system at 5 uM by lantha screen kinase binding assay relative to control; outline: as §1
[28] = biological target: cAMP-dependent protein kinase catalytic subunit alpha (Homo sapiens) (UniProt P17612); experiment: Inhibition of recombinant human His-tagged PRKACA expressed in Escherichia coli at 5 uM by lantha screen kinase binding assay relative to control; outline: as §1
[29] = biological target: T2, Myosin light chain kinase 2, skeletal/cardiac muscle; experiment: Inhibition of full length recombinant human N-terminal GST-tagged skeletal MYLK2 expressed in baculovirus expression system at 5 uM by lantha screen kinase binding assay relative to control; outline: as §1
[30] = biological target: Serine/threonine-protein kinase pim-1 (Homo sapiens, UniProt P11309); experiment: Inhibition of PIM1 (unknown origin) at 5 uM relative to control
Plasma = experiment: Metabolic stability in rat plasma assessed as drug degradation at 1 uM after 120 mins by LC-MS/MS analysis; assay type: ADME, cell-free; conditions: 2 h
Outline: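 Compound (1 µM) in pooled heparinised rat plasma at 37 °C, sampled at 0, 5, 15, 30, 60 and 120 min. Reaction stopped with 5 volumes of cold acetonitrile containing internal standard. Remaining compound was measured by LC-MS/MS; means of two experiments.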

Sequence of Calcium/calmodulin-dependent protein kinase type II subunit alpha (Homo sapiens) (Q9UQM7 whole entry): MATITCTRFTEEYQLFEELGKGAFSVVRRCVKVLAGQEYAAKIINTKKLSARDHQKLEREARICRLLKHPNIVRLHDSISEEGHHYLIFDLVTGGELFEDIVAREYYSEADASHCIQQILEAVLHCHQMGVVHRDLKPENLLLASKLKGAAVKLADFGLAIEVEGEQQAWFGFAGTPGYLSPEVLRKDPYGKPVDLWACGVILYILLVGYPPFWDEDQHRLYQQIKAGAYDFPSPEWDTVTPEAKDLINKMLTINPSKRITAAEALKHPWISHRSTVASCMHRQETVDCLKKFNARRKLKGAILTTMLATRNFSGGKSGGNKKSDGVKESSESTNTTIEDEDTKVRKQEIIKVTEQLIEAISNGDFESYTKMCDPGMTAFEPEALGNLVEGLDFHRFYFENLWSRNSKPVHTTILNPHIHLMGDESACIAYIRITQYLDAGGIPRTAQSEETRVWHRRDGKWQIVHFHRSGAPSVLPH

O=C1NC(=S)S/C1=C\c1ccc2ncccc2c1
inhibition [1]: 7%
inhibition [2]: 14%
inhibition [3]: 31%
inhibition [4]: 17%
inhibition [5]: 34%
inhibition [6]: inactive
inhibition [7]: 1%
inhibition [8]: inactive
inhibition [9]: 80%
IC50 [10]: 86.6 nM
inhibition [11]: 48%
inhibition [12]: 84%
inhibition [13]: 7%
inhibition [14]: 10%
inhibition [15]: 33%
inhibition [16]: 6%
inhibition [17]: 83%

O=C1NC(=S)S/C1=C\c1ccc2ncsc2c1
inhibition [18]: inactive
inhibition [19]: inactive
inhibition [20]: inactive
inhibition [21]: inactive
inhibition [22]: inactive
inhibition [23]: 12%
inhibition [24]: 6%
inhibition [25]: inactive
inhibition [26]: inactive
inhibition [27]: 14%
inhibition [28]: inactive
inhibition [29]: inactive

CC1C/C(=C\c2ccc3c(c2)CCO3)C(=O)O1 (stereo unspecified)
inhibition [30]: 19%
Stability (Plasma): Stable

From ChEMBL document CHEMBL3774321, “Systematic diversification of benzylidene heterocycles yields novel inhibitor scaffolds selective for Dyrk1A, Clk1 and CK2” (Eur J Med Chem, 2016)
